Consider 18 molecules from ChEMBL document CHEMBL4368937, “Design, synthesis and biological evaluation of low molecular weight CXCR4 ligands” (Bioorg Med Chem, 2019).

Series [1] addresses T1, C-X-C chemokine receptor type 4 (Homo sapiens, UniProt P61073). Kind of series: Competitive inhibition of [125I]-CXCL12 binding to CXCR4 in human Jurkat cells at 1 uM in absence of ZnCl2 after 2 hrs by gamma counting analysis relative to control. In kind it is cell-based.
The nature of series [2]: Cytotoxicity against human MT4 cells in absence of ZnCl2. In kind it is cell-based.
Series [3] concerns the target T1, C-X-C chemokine receptor type 4. Kind of series: Competitive inhibition of [125I]-CXCL12 binding to CXCR4 in human Jurkat cells at 1 uM in presence of ZnCl2 after 2 hrs by gamma counting analysis relative to control. In kind it is cell-based.
For series [4] the target is unchanged. The series can be described thus: Competitive inhibition of TAMRAAc-TZ14011 binding to CXCR4 (unknown origin) expressed in CHO cells at 1 uM in presence of ZnCl2 by NanoBRET assay relative to control. In kind it is cell-based. Put shortly: (§1)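 Single-point competition in CHO cells stably expressing N-terminally Nluc-tagged CXCR4 (5 x 10^4 cells, seeded 24 h earlier at 37 °C, 5% CO2, medium then replaced with OptiMEM). Cells were incubated with 10 nM TAMRA-Ac-TZ14011 plus 1 µM compound, without or with 10 µM ZnCl2 (10 eq), for 1 h at 25 °C. Furimazine was added and BRET read as acceptor (>610 nm) over donor (460 nm). Inhibition is relative to no compound and to excess Ac-TZ14011; mean ± SEM, n = 3.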

Series [5] relates to Human immunodeficiency virus 1. Kind of series: Antiviral activity against R5 tropic HIV-1 NL(AD8) infected in human MT4 cells assessed as protection against virus-induced cytopathic effect at 10 uM in presence of ZnCl2 after 5 days by MTT assay. In kind it is functional. To be noted: Human immunodeficiency virus 1, NL(AD8), MT4, 120 h.
Series [6] relates to Human immunodeficiency virus 1. Kind of series: Antiviral activity against R5 tropic HIV-1 NL(AD8) infected in human MT4 cells assessed as protection against virus-induced cytopathic effect at 10 uM in absence of ZnCl2 after 5 days by MTT assay. In kind it is functional. To be noted: Human immunodeficiency virus 1, NL(AD8), MT4, 120 h.
For series [7], the system named is Human immunodeficiency virus 1. The series can be described thus: Antiviral activity against X4 tropic HIV-1 NL4-3 infected in human MT4 cells assessed as protection against virus-induced cytopathic effect in absence of ZnCl2 after 5 days by MTT assay. In kind it is functional, organism-based. As to conditions: Human immunodeficiency virus 1, NL4-3, MT4, 120 h. The method, boiled down: (§2)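 Protection of MT-4 cells from X4 HIV-1 NL4-3 cytopathicity. Infected cells (MOI 0.001, 2.0 × 10^4 cells/well) received graded compound concentrations, without or with ZnCl2 (10 eq), for 5 days at 37 °C. Viable cells were counted by MTT. EC50 is the concentration giving 50% protection; mean of at least three independent experiments.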

The test system of series [8] is Human immunodeficiency virus 1. The series can be described thus: Antiviral activity against X4 tropic HIV-1 NL4-3 infected in human MT4 cells assessed as protection against virus-induced cytopathic effect in presence of ZnCl2 after 5 days by MTT assay. As to conditions: Human immunodeficiency virus 1, NL4-3, MT4, 120 h. In kind it is functional, organism-based. The method, boiled down:
as §2

Series [9] addresses T1, C-X-C chemokine receptor type 4. Kind of series: Competitive inhibition of TAMRAAc-TZ14011 binding to CXCR4 (unknown origin) expressed in CHO cells at 1 uM in absence of ZnCl2 by NanoBRET assay relative to control. In kind it is cell-based. The method, boiled down: as §1
Series [10] shares this target. The series can be described thus: Competitive inhibition of TAMRAAc-TZ14011 binding to CXCR4 (unknown origin) expressed in CHO cells in presence of ZnCl2 by NanoBRET assay relative to control. In kind it is cell-based. Put shortly: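 Cells were incubated with 10 nM TAMRA-Ac-TZ14011 and compound plus ZnCl2 (10 eq). Furimazine was added and BRET ratio taken as >610 nm over 460 nm emission. Inhibition is scaled between no compound and excess Ac-TZ14011.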

T1 sequence (P61073 whole entry): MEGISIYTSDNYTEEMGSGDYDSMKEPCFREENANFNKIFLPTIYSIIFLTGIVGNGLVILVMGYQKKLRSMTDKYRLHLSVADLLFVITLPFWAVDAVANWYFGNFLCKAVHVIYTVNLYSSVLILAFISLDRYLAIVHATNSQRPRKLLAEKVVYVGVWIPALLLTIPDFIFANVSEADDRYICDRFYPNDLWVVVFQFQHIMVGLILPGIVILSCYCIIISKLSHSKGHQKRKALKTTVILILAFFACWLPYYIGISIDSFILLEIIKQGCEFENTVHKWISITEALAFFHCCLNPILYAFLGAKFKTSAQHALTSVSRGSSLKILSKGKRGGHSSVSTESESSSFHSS

Take `c1ccc(CN(Cc2ccccn2)Cc2ccccc2-c2ccc(CN3CCCNCCNCCCNCC3)cc2)nc1`: the inhibition was determined as 79.9% in series [1], 84.1% in series [3], 87.5% in series [4] and 64.6% in series [9]. For the same molecule, the CC50 in [2] was above 10000 nM. The inhibition at 10 µM in series [5] and in series [6] was below 30% each time. Also, the EC50 in [7] turned out to be 2600 nM; in series [8] it was 890 nM.

Consider `c1ccc(CN(Cc2ccc(-c3ccc(CN4CCCNCCNCCCNCC4)cc3)nc2)Cc2ccccn2)nc1`, for which the inhibition in [1] was determined as 27%; in series [3], 105%; in series [4], 102%; in series [9], 89.1%. In series [2], the CC50 was above 10000 nM. For the same molecule, the inhibition at 10 µM in [5] and in [6] was below 30% each time. Also, the 50% effective concentration (EC50) in series [7] was 590 nM; in series [8] it was 130 nM.

As to `c1ccc(CN(Cc2ccc3c(c2)-c2cc(CN4CCCNCCNCCCNCC4)ccc2OCCCO3)Cc2ccccn2)nc1`, the inhibition turned out to be 32.5% in series [1], 97.1% in series [3], 81.8% in [4] and 50.4% in series [9]. The molecule further came in with a CC50 in [2] above 10000 nM. The inhibition at 10 µM in [5] and in series [6] was below 30% throughout. Besides, the concentration for a half-maximal effect (EC50) in series [7] turned out to be 580 nM; in series [8], 300 nM.

On to `c1ccc(CN(Cc2ccc(-c3cccc(CN4CCCNCCNCCCNCC4)c3)cc2)Cc2ccccn2)nc1`, for which the inhibition in series [1] was 10.9%; in series [3], 101%; in series [4], 78.2%; in series [9], 89.7%. The same molecule came in with a CC50 in series [2] above 10000 nM. Moreover, the inhibition at 10 µM in series [5] and in [6] was below 30% in each case. Moreover, the EC50 in series [7] was found to be 800 nM; in series [8] it was 1100 nM.

As for `c1ccc(CN(Cc2cccc(-c3cccc(CN4CCCNCCNCCCNCC4)c3)c2)Cc2ccccn2)nc1`, the inhibition in series [1] amounted to 46.6%; in [3], 105%; in series [4], 88.4%; in [9] it was 40.4%. In series [2], this molecule returned a CC50 above 10000 nM. The inhibition at 10 µM in [5] and in series [6] was below 30% in each case. The EC50 is 750 nM in series [7] and 980 nM in [8].

Take `c1ccc(CN(Cc2cccc(-c3ccccc3CN3CCCNCCNCCCNCC3)c2)Cc2ccccn2)nc1`: the inhibition amounted to 46.1% in series [1], 116% in [3], 83.1% in series [4] and 44.4% in series [9]. The CC50 in series [2] is above 10000 nM. The inhibition at 10 µM in series [5] and in [6] was below 30% throughout. Further, the EC50 in series [7] was 4200 nM; in series [8] it was 1100 nM.

With `c1ccc(CN(Cc2ccc3c(c2)-c2cc(CN4CCCNCCNCCCNCC4)ccc2OCCO3)Cc2ccccn2)nc1`, the inhibition amounted to 48.7% in series [1], 119% in [3], 89% in series [4] and 47.8% in [9]. Moreover, the CC50 in [2] was above 10000 nM. The inhibition at 10 µM in series [5] and in [6] was below 30% in each case. Also, the EC50 turned out to be 1900 nM in series [7] and 970 nM in series [8].

Consider `c1ccc(CN(Cc2ccnc(-c3cc(CN4CCCNCCNCCCNCC4)ccn3)c2)Cc2ccccn2)nc1`, for which the inhibition in series [1] is 100%; in [3] it was 99.2%; in [4], 92.2%; in series [9] it was 88.5%. Further, in series [2], the CC50 was above 10000 nM. In addition, the inhibition at 10 µM in series [5] and in series [6] was below 30% in each case. For the same molecule, the EC50 came to 920 nM in series [7] and 200 nM in [8].

On to `c1ccc(CN(Cc2ccc(-c3ccccc3CN3CCCNCCNCCCNCC3)cc2)Cc2ccccn2)nc1`, for which the inhibition was determined as 54.9% in series [1], 91.6% in [3], 83.1% in series [4] and 52.6% in series [9]. Further, the CC50 in series [2] is above 10000 nM. Moreover, the figures for the inhibition at 10 µM in series [5] and in [6] were 58% and below 30%, respectively. For the same molecule, the IC50 in series [10] amounted to 5.7 nM. The figures for the half-maximal effective concentration (EC50) in series [7] and in series [8] were 40 nM and 21 nM, respectively.

For the molecule `c1ccc(CN(Cc2cccc(-c3ccc(CN4CCCNCCNCCCNCC4)cc3)c2)Cc2ccccn2)nc1`, the inhibition in series [1] came out at 38.3%; in [3] it was 119%; in series [4], 105%; in series [9], 35.6%. The molecule also displayed a CC50 in series [2] above 10000 nM. For the same molecule, the inhibition at 10 µM in [5] and in series [6] was below 30% in each case. Also, the figures for the EC50 in [7] and in [8] were 3100 nM and 1000 nM, respectively.

Take `c1ccc(CN(Cc2ccc3c(c2)-c2cc(CN4CCCNCCNCCCNCC4)ccc2OCO3)Cc2ccccn2)nc1`: the inhibition in [1] turned out to be 54.4%; in series [3] it was 95.6%; in [4], 88.5%; in series [9], 43.5%. The molecule further returned a CC50 in series [2] above 10000 nM. Also, the inhibition at 10 µM in [5] and in series [6] was below 30% in each case. The EC50 came to 800 nM in series [7] and 870 nM in [8].

On to `c1ccc(CN(Cc2ccc3c(c2)-c2cc(CN4CCCNCCNCCCNCC4)ccc2OCCCCO3)Cc2ccccn2)nc1`, for which the inhibition is 57.3% in [1], 78.4% in [3], 78.9% in series [4] and 54.5% in [9]. For the same molecule, the CC50 in series [2] is above 10000 nM. For the same molecule, the inhibition at 10 µM in [5] and in series [6] was below 30% in each case. The EC50 in series [7] amounted to 670 nM; in [8] it was 280 nM.

With `c1ccc(CN(Cc2ccc3ccc(CN4CCCNCCNCCCNCC4)cc3c2)Cc2ccccn2)nc1`, the inhibition in series [1] stood at 83.5%; in series [3], 87.5%; in series [4] it was 84.8%; in [9] it was 82.1%. For the same molecule, in [2], the CC50 was above 10000 nM. Further, the inhibition at 10 µM in series [5] and in series [6] was below 30% each time. For the same molecule, the 50% effective concentration (EC50) turned out to be 790 nM in [7] and 1100 nM in series [8].

For `c1ccc(CN(Cc2ccnc(-c3ccc(CN4CCCNCCNCCCNCC4)cc3)c2)Cc2ccccn2)nc1`, the inhibition worked out at 39.2% in series [1], 89.7% in series [3], 92.6% in [4] and 79.7% in [9]. Besides, in series [2], the 50% cytotoxic concentration (CC50) was above 10000 nM. The inhibition at 10 µM in series [5] and in series [6] was below 30% throughout. Also, the figures for the EC50 in series [7] and in [8] were 140 nM and 45 nM, respectively.

Take `c1ccc(CN(Cc2ccc3nc(CN4CCCNCCNCCCNCC4)ccc3c2)Cc2ccccn2)nc1`: the inhibition in series [1] amounted to 81%; in series [3], 110%; in series [4], 101%; in [9] it was 81.1%. Besides, the CC50 in series [2] is above 10000 nM. For the same molecule, the 50% effective concentration (EC50) was above 970 nM in series [7] and 5500 nM in series [8].

For the molecule `c1ccc(CN(Cc2ccc(-c3ccc(CN4CCCNCCNCCCNCC4)cn3)nc2)Cc2ccccn2)nc1`, the inhibition is 68.6% in series [1], 98.7% in [3], 94.4% in series [4] and 75.3% in [9]. The same molecule came in with a CC50 in series [2] above 10000 nM. The inhibition at 10 µM in [5] and in series [6] was below 30% in each case. The EC50 in series [7] is 680 nM; in [8], 900 nM.

As to `c1ccc(CN(Cc2ccccn2)Cc2ccccc2-c2ccccc2CN2CCCNCCNCCCNCC2)nc1`, the inhibition in series [1] stood at 90.4%; in [3], 74.1%; in [4], 99%; in series [9], 79.8%. The molecule further showed a CC50 in series [2] above 10000 nM. For the same molecule, the inhibition at 10 µM in [5] and in series [6] was below 30% in each case. The EC50 in series [7] came out at 1000 nM; in [8] it was 5800 nM.

For `c1ccc(CN(Cc2ccc(-c3ccc(CN4CCCNCCNCCCNCC4)cc3)cc2)Cc2ccccn2)nc1`, the inhibition in series [1] was 33.9%; in [3] it was 85.5%; in series [4], 87.9%; in series [9] it was 51.1%. Half-maximal cytotoxicity in series [2] (CC50) was put at 4800 nM. Besides, the inhibition at 10 µM in series [5] and in series [6] was below 30% each time. Further, the figures for the EC50 in series [7] and in series [8] were 780 nM and 1000 nM, respectively.
